Calls of active or inactive are those of the source. The rule behind the calls is not given here.
Columns and labels:
Mus musculus [1] = assay: Radioprotective activity against 60Co gamma-irradiation-induced toxicity in C57/BL mouse assessed as survival rate at 5 mg/kg, ig administered 24 hrs prior to irradiation and measured over 30 days post irradiation (reference value: 50%); assay type: functional; conditions: light or radiation study, po
HUVEC [2] = assay: Radioprotective activity against 60Co gamma-irradiation-induced DNA damage in HUVEC after 24 hrs by comet assay; assay type: functional, cell-based; conditions: Homo sapiens
Outline: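 HUVECs (RPMI-1640, 10% FBS) incubated with compound 24 h, then given 6.0 Gy 60Co γ at 0.93 Gy/min. At 24 h post-irradiation, cells (1 × 10^5/mL) were embedded in comet agarose and lysed 30 min at 4 °C. Alkaline unwinding (300 mM NaOH, 1 mM EDTA, pH > 13) ran 30 min, then electrophoresis at 1.0 V/cm, 20 min. Vista green stain; tail length (µm) of 50 comets/slide; three repeats.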

HUVEC [3] = assay: Radioprotective activity against 60Co gamma-irradiation-mediated cytotoxicity in HUVEC assessed as survival rate at 20 uM preincubated for 24 hrs followed by gamma-irradiation and measured after 4 days by MTS assay relative to control; assay type: functional; conditions: Homo sapiens, light or radiation study, read-out: Survival
Outline: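 HUVECs in RPMI-1640 with 10% FBS, seeded 4000 cells per mL. After 24 h, exposed to compound from a 100 mM DMSO stock (final 20 µM) for 24 h. Then ⁶⁰Co γ-irradiated at 8.0 Gy, 0.93 Gy min⁻¹, and cultured 4 days with medium changes. MTS added for 3 h at 37 °C and A492 read. Survival calculated relative to non-irradiated cells; mean of three independent experiments.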

HUVEC [4] = assay: Radioprotective activity against 60Co gamma-irradiation-mediated cytotoxicity in HUVEC assessed as increase in survival rate at 40 uM preincubated for 24 hrs followed by gamma-irradiation and measured after 4 days by MTS assay relative to control; assay type: functional, cell-based; conditions: Homo sapiens
Outline: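 HUVECs seeded at 4000 cells/mL in RPMI-1640 with 10% FBS. After 24 h, compound added at 40 µM (diluted from 100 mM DMSO stock) for 24 h, then 8.0 Gy 60Co γ at 0.93 Gy/min. Cells grown 4 days with medium changed every 2 days, then MTS for 3 h at 37 °C and A492 read. Survival = blank-corrected OD relative to unirradiated cells; mean of three experiments.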

Mus musculus [5] = assay: Radioprotective activity against 60Co gamma-irradiation-induced body weight loss in C57/BL mouse assessed as increase in body weight at 300 mg/kg, ip administered 15 mins and 24 hrs prior to irradiation and measured over 10 to 30 days post irradiation; assay type: functional, organism-based
HUVEC [6] = assay: Cytotoxicity against HUVEC at 100 uM after 24 hrs by MTS assay; assay type: cell-based; conditions: human
Outline: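 HUVECs grown in RPMI-1640 with 10% FBS and penicillin/streptomycin, pH 7.2, 37 °C, 5% CO2, then trypsinized at 80% confluence. Compound exposure at 100 µM, with viability read by MTS tetrazolium assay.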

Mus musculus [7] = assay: Radioprotective activity against 60Co gamma-irradiation-induced toxicity in C57/BL mouse assessed as survival rate at 300 mg/kg, ip administered 15 mins and 24 hrs prior to irradiation and measured over 30 days post irradiation (reference value: 50%); assay type: functional; conditions: light or radiation study
Mus musculus [8] = assay: Radioprotective activity against 60Co gamma-irradiation-induced toxicity in C57/BL mouse assessed as survival rate at 300 mg/kg, sc administered 15 mins and 24 hrs prior to irradiation and measured over 30 days post irradiation (reference value: 50%); assay type: functional; conditions: light or radiation study

| Compound | survival at 5 mg/kg (Mus musculus [1]) | Activity (HUVEC [2]) | viability at 20 µM (HUVEC [3]) | Activity (HUVEC [4]) | Activity (Mus musculus [5]) | Activity (HUVEC [6]) | survival at 300 mg/kg (Mus musculus [7]) | survival at 300 mg/kg (Mus musculus [8]) |
| --- | --- | --- | --- | --- | --- | --- | --- | --- |
| C#C[C@]1(O)[C@H](O)C[C@H]2[C@@H]3CCc4cc(OC5CCCC5)ccc4[C@H]3CC[C@@]21C [NYLESTRIOL] | 100% | – | – | – | – | – | – | – |
| [O-][S+](Cc1ccc(F)cc1)c1ccc2cc(Br)ccc2c1 (centres undefined) | – | Active | 77.2% | Active | Active | Non-Toxic | 100% | – |
| O=S(=O)(Cc1ccccc1F)c1ccc2cc(Br)ccc2c1 | – | – | 52.4% | Active | – | Non-Toxic | – | – |
| O=S(=O)(Cc1ccccc1Cl)c1ccc2cc(Br)ccc2c1 | – | – | 56.7% | Active | – | Non-Toxic | – | – |
| [O-][S+](Cc1ccccc1F)c1ccc2cc(Br)ccc2c1 (centres undefined) | – | – | 51.3% | Active | – | Non-Toxic | – | – |
| [O-][S+](Cc1ccc(Br)cc1)c1ccc2ccccc2c1 (centres undefined) | – | – | 59.3% | Active | – | Non-Toxic | – | – |
| [O-][S+](Cc1cccc(Cl)c1)c1ccc2cc(Br)ccc2c1 (centres undefined) | – | – | 55.1% | Active | – | Non-Toxic | – | – |
| O=S(=O)(Cc1ccc(Br)cc1)c1ccc2cc(Br)ccc2c1 | – | – | 53.1% | Active | – | Non-Toxic | – | – |
| O=C(O)c1ccc(/C=C/S(=O)(=O)Cc2ccc(Cl)cc2)cc1 [RECILISIB SODIUM] | – | – | 57.5% | Active | – | – | – | 60% |
| [O-][S+](Cc1ccc(Cl)cc1)c1ccc2ccccc2c1 (centres undefined) | – | – | 57.2% | Active | – | Non-Toxic | – | – |
| [O-][S+](Cc1ccc(F)cc1)c1ccc2ccccc2c1 (centres undefined) | – | – | 52% | Active | – | Non-Toxic | – | – |
